Sampled rows, rich in hits. Any-hit rate of the full collection: about 4.5%.
GPR7 antagonist = blocks human GPR7 receptor signaling. P48145. GPR7-expressing cells, fluorescence antagonist assay. inhibition, % at 4.4 µM. 1.1% of 290,000 active; in the data active = inhibition above about 16%, passing the limit was not always enough;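 also: cells stimulated with the agonist NPW; 0% = agonist with vehicle and 100% = vehicle without agonist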
Target sequence (P48145 whole entry, looked up): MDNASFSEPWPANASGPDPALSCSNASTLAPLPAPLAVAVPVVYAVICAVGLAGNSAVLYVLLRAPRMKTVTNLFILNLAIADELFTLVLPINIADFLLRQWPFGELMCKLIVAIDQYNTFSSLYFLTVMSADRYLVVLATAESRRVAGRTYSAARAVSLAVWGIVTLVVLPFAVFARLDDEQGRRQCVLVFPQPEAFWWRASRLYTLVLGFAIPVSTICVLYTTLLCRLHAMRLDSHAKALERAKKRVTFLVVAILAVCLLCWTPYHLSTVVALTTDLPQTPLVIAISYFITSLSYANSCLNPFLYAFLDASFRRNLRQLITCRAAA
TAAR1 ag = human TAAR1 agonism | Q96RJ0 | CHO RD-HGA16 TAAR1, Fluo-8 calcium fluorescence; vehicle wells 0%, saturating PEA agonist 100% | activation, % at 3 µM | 0.99% of 360,000 active | AID 624467;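 active = activation above the mean activation of all test compounds in the run plus 3 SD, cut at about 38% in these data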
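Test system: RD-HGA16 (CHO) cells co-expressing Gα16 and hTAAR1 / Benchmarks: DMSO vehicle as 0%, PEA at EC100 as 100% / Repeats: no replicates (n 1) / Measure: % activation from peak over basal fluorescence ratio, DMSO-to-PEA scaled / Timing: 17-24 h plating, Fluo-8 75 min 37 °C, 30 min RT / Technique: kinetic Fluo-8 calcium fluorescence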
OX1R antag-1 = blocks the human orexin 1 receptor | 1.8% of 330,000 active | AID 485270 | O43613 | inhibition, % at 6.6 µM | OX1R-expressing cells, FRET antagonist read-out; in the data active = inhibition mostly above about 38%, no sharp cut-off; inactive = mostly below about 40%;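 also: 0% = agonist challenge alone and 100% = reference antagonist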
TAAR1 antagonist = human TAAR1 antagonism | CHO RD-HGA16 TAAR1, Fluo-8 calcium fluorescence, antagonist | inhibition, % at 3 µM | 1.5% of 360,000 active | AID 624466;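 active = inhibition above a per-plate cutoff, the mean inhibition of test compounds on that plate plus 3 SD, cut at about 49% in these data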;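 also: 0% = DMSO plus EC80 beta-PEA response and 100% = DMSO alone without agonist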
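Test system: hTAAR1-expressing CHO RD-HGA16 cells, Gα16-coupled; Probe or stimulus: EC80 β-phenethylamine stimulus; Compound dosing: single nominal final test compound concentration of 3 µM; Timing: 140 s kinetic read after compound, 140 s after agonist; Signal: Fluo-8 calcium-sensitive fluorescence; Measure: % inhibition of agonist calcium response; Controls: DMSO and EC80 PEA controls.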
OX1R antag-2 = blocks the human orexin 1 receptor; 0.43% of 330,000 active; CHO/OX1R cells, Fluo-8 calcium fluorescence, orexin A; O43613; inhibition, % at 5 µM; AID 434989;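 active = inhibition above its plate's threshold, mean inhibition of all tested compounds on the plate plus 3 SD, cut at about 37% in these data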;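 also: 0% = orexin A challenge wells and 100% = SB-334867-A antagonist wells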
CHO parental Ca = signal in parental CHO cells, OX1R antagonist counter-screen; parental CHO-K1, ATP-induced calcium, Fluo-8 fluorescence; inhibition, % at 5.6 µM; 0.63% of 330,000 active; AID 463079;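 active = inhibition above that plate's mean sample inhibition plus 3 SD, cut at about 26% in these data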;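 also: 0% = ATP-challenged DMSO wells and 100% = DMSO wells without ATP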
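Assay system: parental CHO cells; Read-out basis: percent inhibition of ATP-evoked calcium rise, normalized to controls; Benchmarks: ATP and no-ATP DMSO wells; Compound dosing: single nominal dose of 5.6 µM per compound; Signal: Fluo-8 calcium dye fluorescence; Also added: ATP as calcium-mobilizing challenge; Repeats: singlicate.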
Active calls of the source: *; . = no result given.

SMILES | GPR7 antagonist | TAAR1 ag | OX1R antag-1 | TAAR1 antagonist | OX1R antag-2 | CHO parental Ca
CC(=O)c1cccc(NC(=O)C2CCCN(S(=O)(=O)c3cccc4cccnc34)C2)c1 (stereo not drawn) | -13 | 8 | 55* | 52* | -11 | -10
O=c1oc2ccccc2c(O)c1/C=C1\C=Nc2ccccc21 | -8 | 15 | 73* | -7 | -19 | 8
CC1CCN(CCCNC(=O)c2coc3nc4ccccc4nc23)CC1 | 2 | 11 | 46 | 5 | -14 | -13
CN(CCCNC(=O)CSc1cc(=O)n(C)c2cc(Cl)ccc12)Cc1ccccc1 | 21* | 0 | 18 | -3 | -20 | -14
NC(c1csc(Nc2cc(Oc3ccccc3)ncn2)n1)C1CCCCC1 (stereo not drawn) | . | 43* | . | -4 | . | .
COc1ccccc1CNC(=O)COC(=O)C12CC3CC(CC(O)(C3)C1)C2 | . | 4 | 7 | -10 | 1 | -7
O=C1CC(NCc2ccccc2)C(=O)N1c1ccc(F)cc1 (stereo not drawn) | -6 | 7 | . | -17 | . | .
O=S(=O)(CCSc1nc2ccccc2s1)c1nc2ccccc2s1 | 15 | 2 | 53* | 14 | 16 | -13
Cc1ccc(CN2CC=CCS2(=O)=O)cc1 | . | 0 | . | -9 | . | .
Cn1c(=O)cc(SCC(=O)NCCC2=CCCCC2)c2ccc(Cl)cc21 | 0 | 1 | 19 | -24 | -17 | -2
O=C(CCNC(=O)c1ccco1)Nc1ccc(OC(F)F)c(Cl)c1 | -12 | 0 | 19 | -1 | -8 | -5
CN(C)Cc1c(O)ccc2cc(-c3nc4ccccc4n3C)c(=O)oc12 | -14 | 5 | 43* | -8 | -12 | 7
CCc1ccc(C2C(C#N)=C(N)SC(N)=C2C#N)cc1 | -7 | 43* | 26 | 32 | -3 | 9
CN(C(=O)CCc1cn(C)c2ccccc12)c1ccc(Oc2cccnc2)cc1 | . | -2 | . | 24 | . | .
CCOC(=O)C1=NN(C(=O)c2cccc(Br)c2)C(O)(C(C)(C)C)C1 (stereo not drawn) | -12 | . | 61 | . | -1 | -25
CCOC(=O)c1ccc(N=C2SC(C(=O)NC)CC(=O)N2Cc2ccc(F)cc2)cc1 (stereo not drawn) | -8 | 6 | 15 | -18 | -4 | -1
C=CCOc1ccc(C(=O)c2ccccc2)c(OCC(=O)NC2(C#N)CCCC2)c1 | -14 | 9 | 9 | 31 | -18 | -7
COc1ccccc1N(Cc1ccccc1)S(=O)(=O)c1cccc(C(=O)Nc2ccc(C)cn2)c1 | . | 2 | 33 | 50* | 0 | -2
COC(=O)Cn1c2nc3ccccc3nc2c2cccc(C)c21 | -19 | 0 | . | 5 | . | .
CC(=O)N1CCc2c(sc(NC(=O)C3CCN(S(=O)(=O)c4cccs4)CC3)c2C(N)=O)C1 | . | 2 | 3 | 7 | -14 | -4
COc1ccc(CCNC(=O)Cn2ccc3cc(S(=O)(=O)N4CCCC4)ccc32)cc1OC | -9 | 0 | 57* | 10 | 9 | -15
O=[N+]([O-])c1ccc(N=Nc2ncc[nH]2)cc1 | 1 | 6 | . | 3 | . | .
Cc1ccc(C)c(N2CCN(C(=O)C3CCN(S(=O)(=O)c4cccc5nsnc45)CC3)CC2)c1 | -12 | 14 | 23 | 54* | -19 | -4
CC(C)Cn1c(N)c(C(=O)COC(=O)c2cc3ccccc3cc2O)c(=O)n(C)c1=O | . | 4 | 12 | 25 | 25 | -1
COC(=O)[C@]1(Cc2ccccc2)N[C@H](CN(C)S(=O)(=O)c2ccc(C(C)(C)C)cc2)[C@@H]2C(=O)N(Cc3ccccc3)C(=O)[C@@H]21 | . | 0 | 11 | -18 | 5 | -23
Cc1c(C(=O)NCc2ccc(F)cc2)sc(=O)n1Cc1ccc(C(=O)c2ccccc2)cc1 | . | 1 | . | 54* | . | .
CN(CC(=O)Nc1ccc(F)cc1)C(=O)Cn1cnc2ccc([N+](=O)[O-])cc2c1=O | . | 2 | 20 | -14 | -3 | -4
COc1ccc(C(C(=O)NCc2ccccc2)N(Cc2ccco2)C(=O)c2snc(C(N)=O)c2N)cc1OC (stereo not drawn) | -4 | 18 | 9 | 57* | -7 | -6

Source: PubChem BioAssay
